# From ChEMBL document CHEMBL1124462, “Synthesis, DNA binding, and biological evaluation of synthetic precursors and novel analogues of netropsin” (J Med Chem, 1989)
# What was measured:
# Vero [1] = assay: Minimum cytotoxic concentration required to cause a microscopically detectable alteration of normal cell morphology and show antiviral activity in african green monkey (Vero B) cells; assay type: functional; conditions: Chlorocebus sabaeus
# Raji = assay: Dose required to inhibit Human B-Lymphoblast (Raji) cell proliferation by 50%; assay type: functional; conditions: read-out: CD50 (the source's name)
# [2] = Dose required to inhibit Murine mammary carcinoma (FM3A) cell proliferation by 50%; assay type: functional; conditions: Mus musculus, read-out: CD50 (the source's name)
# HeLa [3] = assay: Minimum inhibitory concentration required to reduce Coxsackie virus B4 induced cytopathogenicity by 50% in HeLa cells; assay type: functional; conditions: Homo sapiens
# Outline: (§1)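 Cell cultures (PRK, HeLa or Vero B) are infected at 100 × CCID50. Cytopathogenicity is recorded once it reaches completion in the untreated virus-infected controls. The minimum inhibitory concentration is given in μg/mL.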
# HeLa [4] = assay: Minimum cytotoxic concentration required to cause a microscopically detectable alteration of normal cell morphology and show antiviral activity in HeLa cells; assay type: functional; conditions: Homo sapiens
# Outline: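 HeLa cell cultures exposed to compound for the same duration as the antiviral assay, then examined microscopically. The minimum cytotoxic concentration is the lowest level causing detectable alteration of normal cell morphology. Values are in μg/mL.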
# L1210 = assay: Dose required to inhibit Murine leukemia (L1210) cell proliferation by 50%; assay type: functional; conditions: Mus musculus, read-out: CD50 (the source's name)
# Nucleic Acid [5] = assay: Association constant against the polynucleotide poly (dA-dT).; assay type: nucleic-acid assay
# Outline: (§2)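 Competition with ethidium bromide binding at 25 °C in 0.01 M cacodylate buffer, pH 7.0, with 1.26 μM ethidium bromide and 1 μM polynucleotide. Bound ethidium is estimated from its fluorescence increase (V = 34 for poly(dA-dT), 25 for poly(dG-dC)). IC50 for 50% ethidium displacement comes from a fitted competition sigmoid. Kapp is calculated from IC50 assuming a binding size of four base pairs.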
# Nucleic Acid [6] = assay: Ratio of association constant of poly (dA-dT) and poly (dG-dC); assay type: nucleic-acid assay
# Outline: (§3)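 Kapp for poly(dA-dT) and for poly(dG-dC) is each determined by ethidium bromide competition in 0.01 M cacodylate, pH 7.0, 25 °C, with 1.26 μM ethidium and 1 μM polynucleotide. IC50 comes from a fitted competition sigmoid and is converted to Kapp assuming a four-base-pair binding size. The ratio is taken between the two polynucleotides.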
# [7] = Minimum inhibitory concentration required to reduce herpes simplex virus-1 (KOS)induced cytopathogenicity by 50% in primary rabbit kidney cells (PRK); assay type: functional; conditions: Oryctolagus cuniculus
# [8] = Minimum inhibitory concentration required to reduce herpes simplex virus-2 (G)induced cytopathogenicity by 50% in primary rabbit kidney cells (PRK); assay type: functional; conditions: Oryctolagus cuniculus
# Oryctolagus cuniculus = species: Oryctolagus cuniculus; assay: Minimum cytotoxic concentration required to cause a microscopically detectable alteration of normal cell morphology and show antiviral activity in primary rabbit kidney (PRK) cells; assay type: functional
# [9] = Dose required to inhibit Human T-Lymphoblast (Molt/4F) cell proliferation by 50%; assay type: functional; conditions: read-out: CD50 (the source's name)
# Sindbis virus = assay: (§4) Minimum inhibitory concentration required to reduce Sindbis virus induced cytopathogenicity by 50% in african green monkey (VeroB) cells; assay type: functional; outline: as §1
# Vero [10] = assay: Minimum inhibitory concentration required to reduce parainfluenza virus-3 induced cytopathogenicity by 50% in african green monkey (VeroB) cells; assay type: functional, Human respirovirus 3; conditions: Chlorocebus sabaeus; outline: as §1
# [11] = tested on: Mammalian orthoreovirus 1; assay: Minimum inhibitory concentration required to reduce reovirus-1 induced cytopathogenicity by 50% in african green monkey (VeroB)cells; assay type: functional; outline: as §1
# Semliki Forest virus = assay: Minimum inhibitory concentration required to reduce semliki forest virus induced cytopathogenicity by 50% in african green monkey (VeroB) cells; assay type: functional; outline: as §1
# Nucleic Acid [12] = assay: Association constant against polynucleotide poly (dG-dC); assay type: nucleic-acid assay; outline: as §2
# Vero [13] = assay: Minimum inhibitory concentration required to reduce Coxsackie virus B4 induced cytopathogenicity by 50% in african green monkey (VeroB) cells; assay type: functional, Coxsackievirus B4; conditions: Chlorocebus sabaeus; outline: as §1
# HeLa [14] = assay: Minimum inhibitory concentration required to reduce polio virus -1 induced cytopathogenicity by 50% in HeLa cells; assay type: functional; conditions: Homo sapiens
# HeLa [15] = assay: Minimum inhibitory concentration required to reduce vesicular stomatitis virus induced cytopathogenicity by 50% in HeLa cells; assay type: functional; conditions: Homo sapiens
# [16] = (§5) Minimum inhibitory concentration required to reduce vesicular stomatitis virus induced cytopathogenicity by 50% in primary rabbit kidney cells (PRK); assay type: functional; conditions: Oryctolagus cuniculus
# [17] = Minimum inhibitory concentration required to reduce herpes simplex virus-2 (G) induced cytopathogenicity by 50% in primary rabbit kidney cells (PRK); assay type: functional; conditions: Oryctolagus cuniculus; outline: as §1
# [18] = Minimum inhibitory concentration required to reduce herpes simplex virus-1 (KOS) induced cytopathogenicity by 50% in primary rabbit kidney cells (PRK); assay type: functional; conditions: Oryctolagus cuniculus; outline: as §1
# [19] = tested on: Vesicular stomatitis virus; assay: as §5; assay type: functional
# Vero [20] = assay: as §4; assay type: ADME, cell-based; conditions: Chlorocebus sabaeus, read-out: MIC; outline: as §1
# Human alphaherpesvirus 2 = assay: Minimum inhibitory concentration required to reduce herpes simplex virus-2(G) induced cytopathogenicity by 50% in primary rabbit kidney cells (PRK); assay type: functional; outline: as §1
# Human alphaherpesvirus 1 = assay: Minimum inhibitory concentration required to reduce herpes simplex virus-1 (KOS) induced cytopathogenicity by 50% in primary rabbit kidney cells(PRK); assay type: functional; outline: as §1
# Nucleic Acid [21] = assay: Association constant against the polynucleotide poly(dA-dT); assay type: nucleic-acid assay; outline: as §2
# Nucleic Acid [22] = assay: Ratio of association constant of poly(dA-dT) and poly(dG-dC); assay type: nucleic-acid assay; outline: as §3
SMILES,MCC (Vero [1]) [µg/mL],CC50 (Raji) [µg/mL],MIC (HeLa [3]) [µg/mL],MCC (HeLa [4]) [µg/mL],CC50 (L1210) [µg/mL],K app (Nucleic Acid [5]) [M⁻¹],MIC [7] [µg/mL],MIC [8] [µg/mL],MCC (Oryctolagus cuniculus),CC50 [9] [µg/mL],MIC (Sindbis virus) [µg/mL],MIC (Vero [10]) [µg/mL],MIC [11] [µg/mL],MIC (Semliki Forest virus) [µg/mL],K app (Nucleic Acid [12]) [M⁻¹],MIC (Vero [13]) [µg/mL],MIC (HeLa [14]) [µg/mL],MIC (HeLa [15]) [µg/mL],MIC [16] [µg/mL],MIC [19] [µg/mL],other results
Cn1cc(NC(=O)c2cc(NC(=O)CNC(=N)N)cn2C)cc1C(=O)NCCCNCCCCN,≥ 200,> 200,> 200,> 200,> 200,2e+07,> 200,> 200,>=400 ug ml-1,> 200,> 200,> 200,> 100,> 200,7.6e+06,> 200,–,–,–,–,CC50 [2]: > 200 µg/mL; Ratio (Nucleic Acid [6]): 2.63
Cn1cc(NC(=O)c2cc(NC(=O)CNC(=N)N)cn2C)cc1C(=O)NCCC(=N)N [NETROPSIN],> 400,139,> 100,> 100,295,7.3e+08,> 400,> 400,>400 µg/mL,> 100,> 400,> 400,> 400,> 400,31000,> 400,> 100,> 100,> 400,–,CC50 [2]: 321 µg/mL; Ratio (Nucleic Acid [6]): 23500
Cn1c(C(=O)NCCC#N)ccc1[N+](=O)[O-],> 400,> 50,> 200,400,> 50,< 100,–,–,400 µg/mL,> 50,–,> 100,> 100,> 100,< 100,> 200,–,–,–,300,MIC [17]: > 200 µg/mL; MIC [18]: > 200 µg/mL; IC50 (Vero [20]): > 100 µg/mL
Cn1cc(NC(=O)c2cc([N+](=O)[O-])cn2C)cc1C(=O)NCCC(=N)N,400,> 100,> 400,> 400,> 100,–,–,–,400 µg/mL,> 100,> 300,> 200,> 100,300,< 100,> 200,–,–,–,> 100,MIC (Human alphaherpesvirus 2): > 200 µg/mL; MIC (Human alphaherpesvirus 1): > 200 µg/mL; K app (Nucleic Acid [21]): 12000 M⁻¹; Ratio (Nucleic Acid [22]): > 120
Cn1c(C(=O)O)ccc1[N+](=O)[O-],> 400,> 50,70,> 400,> 50,–,–,–,>400 µg/mL,> 50,> 100,> 200,> 100,> 200,–,> 100,> 400,> 200,–,> 400,MIC (Human alphaherpesvirus 2): > 400 µg/mL; MIC (Human alphaherpesvirus 1): > 400 µg/mL
NC(=O)c1ncn([C@@H]2O[C@H](CO)[C@@H](O)[C@H]2O)n1 [RIBAVIRIN],> 400,–,70,> 200,–,–,> 400,> 400,>400 µg/mL,–,70,20,20,150,–,70,70,20,> 400,–,–
Nc1ncnc2c1ccn2[C@@H]1O[C@H](CO)[C@@H](O)[C@H]1O [TUBERCIDIN],> 0.4,–,0.07,> 0.4,–,–,> 0.1,> 0.1,>0.4 µg/mL,–,0.1,0.07,0.07,> 0.4,–,0.07,0.07,0.07,0.2,–,–
